This note sets out measurements from ChEMBL document CHEMBL1123965, “Substituted 1,3,4-thiadiazoles with anticonvulsant activity. 4. Amidines” (J Med Chem, 1988).

Bounds are passed on as bounds.

In data set [1] the test system is Mus musculus. As to the kind of experiment: Anticonvulsant activity in mouse maximal electroshock test 1 hr following p.o. administration. To be noted: po. The class given is functional. An outline of the steps:
(§1)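 Male BKW mice (LACA origin), 18–22 g; compound dissolved or suspended in 2% Tween 80 in distilled water, given po, tested 1 h later. Corneal electrodes delivered 4-ms pulses, 50 Hz, 80 V for 0.3 s. End point was block of hind limb tonic seizure; ED50 with limits from probit analysis (Bliss computerized method).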
In general terms: Protection in the maximal electroshock model is a classic sign of anticonvulsant action.

Data set [2] has as its system Mus musculus. As to the kind of experiment: Anticonvulsant activity in mouse maximal metrazole seizure test 1 hr following p.o. administration. To be noted: po. The class given is functional. An outline of the steps:
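Male BKW mice (LACA origin), 18–22 g, dosed orally with compound in 2% Tween 80/distilled water (solution or suspension). Leptazol 120 mg/kg ip given 1 h after oral dose to provoke maximal seizures. ED50 with limits obtained by Bliss probit analysis.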

Data set [3] can be described thus: The dose at which 50% of the mouse fell off the rotarod. To be noted: in vivo. The class given is ADME, organism-based. An outline of the steps: (§2)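 Male BKW mice (18–22 g), trained beforehand to stay on a 3-cm-diameter rod turning at 16 rpm; dosed po in 2% Tween 80/water and tested 1 h later. TD50 (dose at which half fall off) by probit analysis. Sedation, ataxia, loss of righting reflex and death noted by visual observation after oral dosing.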

The test system of data set [4] is Mus musculus. As to the kind of experiment: The dose at which 50% of the mouse fell off the rotarod; Sedative at 100 mg/kg. The class given is ADME, organism-based. Further details: dose 100 mg/kg. The note with it: in vivo. An outline of the steps: as §2
On the technique in general: The rotarod test checks motor coordination on a turning rod.

The test system of data set [5] is Mus musculus. The data set can be described thus: Anticonvulsant activity in mice (1h after dosing, po) was determined by maximal electroshock test. The class given is functional. In outline:
as §1

Data set [6] relates to Mus musculus. As to the kind of experiment: The dose at which 50% of the mouse fell off the rotarod; Toxic at 200 mg/kg. The class given is toxicity, organism-based. Further details: dose 200 mg/kg. To be noted: in vivo. In outline:
as §2

Data set [7] has as its system Mus musculus. The data set can be described thus: The dose at which 50% of the mouse fell off the rotarod; Sedative at 142 mg/kg. The class given is ADME, organism-based. Further details: dose 142 mg/kg. To be noted: in vivo. In outline:
as §2

The species entered for data set [8] is Mus musculus. As to the kind of experiment: Lethal dose was determined. The class given is toxicity, organism-based. The note with it: in vivo. In outline: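 Male BKW mice (LACA origin, 18–22 g) were dosed orally with compound dissolved or suspended in 2% Tween 80 in distilled water. Before anticonvulsant testing, animals were observed visually for sedation, ataxia, loss of righting reflex and death. The value is reported in the rotorod column, which was read 1 h after oral dosing.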

For orientation: ED50 means the dose that gives a 50% effect, or the effect in half of the subjects. A higher ED50 goes with a need for a large dose. The term TD50 denotes the dose at which the toxic effect under study appears in half of the subjects. High values mean lower toxicity, low ones greater toxicity. For the molecule `CC(=N)Nc1nnc(-c2ccccc2C(F)(F)F)s1`, the values for the ED50 in the data set with Mus musculus [1] and in the data set with Mus musculus [2] were 18 mg/kg and 19 mg/kg, respectively. Further, the TD50 in data set [3] was ~80 mg/kg.
Take `CC(=N)Nc1nnc(-c2ccccc2-c2ccccc2)s1`: the TD50 in data set [3] was > 100 mg/kg.
`CCCC/N=C(/C)Nc1nnc(-c2ccccc2C)s1`: the ED50 was found to be 48 mg/kg in the data set with Mus musculus [1] and 46 mg/kg in the data set with Mus musculus [2]. Besides, the TD50 in data set [3] is > 100 mg/kg.
For `CC(=N)Nc1nnc(-c2ccccc2C)s1`, the median effective dose (ED50) in the data set with Mus musculus [2] was 78 mg/kg; in the data set on Mus musculus [5] it was 200 mg/kg. Also, the TD50 result with Mus musculus [4] is on record as “Sedative at 100 mg/kg”.
Turning to `CC(=N)Nc1nnc(Cc2ccccc2)s1`, the 50% effective dose (ED50) in the data set with Mus musculus [1] came to 31 mg/kg; in the data set on Mus musculus [2], 50 mg/kg. The molecule further showed a TD50 in data set [3] of 200 mg/kg.
`CCCC/N=C(\Nc1nnc(-c2ccccc2-c2ccccc2)s1)C(C)C`: the median effective dose (ED50) in the data set on Mus musculus [1] is > 200 mg/kg; in the data set on Mus musculus [2], > 100 mg/kg.
With `C/C(=N/Cc1ccccc1)Nc1nnc(-c2ccccc2C)s1`, the median effective dose (ED50) is 86 mg/kg in the data set on Mus musculus [1] and 102 mg/kg with Mus musculus [2]. The TD50 in data set [3] was > 200 mg/kg.
Take `Cc1ccccc1-c1nnc(C2=NCCN2)s1`: the 50% effective dose (ED50) in the data set on Mus musculus [1] was > 100 mg/kg; with Mus musculus [2], > 200 mg/kg.
For `CCCC/N=C(/C)Nc1nnc(-c2ccccc2-c2ccccc2)s1`, the results for the ED50 in the data set on Mus musculus [1] and in the data set with Mus musculus [2] were 121 mg/kg and 90 mg/kg, respectively. In addition, in data set [3], the TD50 is > 200 mg/kg.
In the case of `CCCC/N=C(\N)c1nnc(-c2ccccc2C)s1`, the ED50 in the data set on Mus musculus [1] is > 200 mg/kg; with Mus musculus [2], ~142 mg/kg. In the data set on Mus musculus [6], the TD50 entry is on record as “Toxic at 200 mg/kg”.
As for `C/C(=N\c1nnc(-c2ccccc2C)s1)N1CCOCC1`, the results for the 50% effective dose (ED50) in the data set with Mus musculus [1] and with Mus musculus [2] were 108 mg/kg and 148 mg/kg, respectively. For the same molecule, in the data set on Mus musculus [7], the TD50 result is on record as “Sedative at 142 mg/kg”.
Consider `c1ccc(-c2ccccc2-c2nnc(C3=NCCN3)s2)cc1`, for which the ED50 with Mus musculus [1] amounted to 103 mg/kg; with Mus musculus [2], 77 mg/kg. The LD30 in the data set listed under Mus musculus [8] is 200 mg/kg.
On to `CCCC/N=C(/Cc1ccccc1)Nc1nnc(-c2ccccc2C(F)(F)F)s1`, for which the 50% effective dose (ED50) in the data set on Mus musculus [1] was > 200 mg/kg; with Mus musculus [2] it was > 100 mg/kg.
Take `N=C(Cc1ccccc1)Nc1nnc(Cc2ccccc2)s1`: the values for the 50% effective dose (ED50) in the data set with Mus musculus [1] and with Mus musculus [2] were 86 mg/kg and 45 mg/kg, respectively. Further, in data set [3], the TD50 was > 500 mg/kg.
With `CCCC(=N)Nc1nnc(-c2ccccc2C(F)(F)F)s1`, the 50% effective dose (ED50) in the data set on Mus musculus [1] is 63 mg/kg; with Mus musculus [2], 60 mg/kg. The same molecule came in with a TD50 in data set [3] of 150 mg/kg.
With `Cc1ccccc1-c1nnc(/N=C/Nc2nnc(-c3ccccc3C)s2)s1`, the median effective dose (ED50) with Mus musculus [1] and with Mus musculus [2] was > 200 mg/kg in each case.
Regarding `CCN(CC)/C(C)=N/c1nnc(-c2ccccc2C)s1`, the median effective dose (ED50) with Mus musculus [1] stood at 81 mg/kg; in the data set on Mus musculus [2], 84 mg/kg. In addition, the TD50 in data set [3] was > 200 mg/kg.
For `CCCC/N=C(/C)Nc1nnc(-c2ccccc2C(F)(F)F)s1`, in that order: 33 mg/kg, 21 mg/kg and ~70 mg/kg.
